Test results: ChEMBL document CHEMBL1142626, “Insecticidal and mutagenic evaluation of two annonaceous acetogenins” (J Nat Prod, 2000)

Assays:
Salmonella typhimurium [1] = test: Mutagenic activity in Salmonella Typhimurium TA98 assessed as number of revertants at 10 ug/plate in presence of Wistar rat S9 liver homogenate; format: toxicity, organism-based, Liver S9 fraction; conditions: salmonella enterica subsp. enterica serovar typhimurium
Summary of the method: (§1)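 Salmonella/microsome plate test, with or without S9 from livers of male Wistar rats (~200 g). Strain markers and spontaneous revertant counts were routinely verified. Revertants are reported as mean ± standard error of triplicate plates. Strain-specific positive controls were used, with 2-aminoanthracene for all strains when S9 was present.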

Salmonella typhimurium [2] = test: Mutagenic activity in Salmonella Typhimurium TA102 assessed as number of revertants at 50 ug/plate in presence of Wistar rat S9 liver homogenate; format: toxicity, organism-based, Liver S9 fraction; conditions: salmonella enterica subsp. enterica serovar typhimurium; summary of the method: as §1
Salmonella typhimurium [3] = test: Mutagenic activity in Salmonella Typhimurium TA100 assessed as number of revertants at 20 ug/plate in presence of Wistar rat S9 liver homogenate; format: toxicity, organism-based, Liver S9 fraction; conditions: salmonella enterica subsp. enterica serovar typhimurium; summary of the method: as §1
Salmonella typhimurium [4] = test: Mutagenic activity in Salmonella Typhimurium TA98 assessed as number of revertants at 20 ug/plate in absence of Wistar rat S9 liver homogenate; format: toxicity, organism-based; conditions: salmonella enterica subsp. enterica serovar typhimurium
Summary of the method: (§2)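 Salmonella/microsome plate test (Ames) in strain TA98, with genetic markers and spontaneous revertant counts verified routinely. Run with and without S9 mix, the S9 being liver postmitochondrial supernatant from male Wistar rats of about 200 g. Doses ran from 0.01 to 100 µg/plate. Revertants are the mean of triplicate plates with standard error. Positive controls were 0.5 µg 4-nitroquinoline-N-oxide without S9 and 15 µg 2-aminoanthracene with S9.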

Salmonella typhimurium [5] = test: Mutagenic activity in Salmonella Typhimurium TA100 assessed as number of revertants at 10 ug/plate in absence of Wistar rat S9 liver homogenate; format: toxicity, organism-based; conditions: salmonella enterica subsp. enterica serovar typhimurium; summary of the method: as §1
Salmonella typhimurium [6] = test: Mutagenic activity in Salmonella Typhimurium TA102 assessed as number of revertants at 0.1 ug/plate in absence of Wistar rat S9 liver homogenate; format: toxicity, organism-based; conditions: salmonella enterica subsp. enterica serovar typhimurium; summary of the method: as §1
Salmonella typhimurium [7] = test: Mutagenic activity in Salmonella Typhimurium TA102 assessed as number of revertants at 0.01 ug/plate in absence of Wistar rat S9 liver homogenate; format: toxicity, organism-based; conditions: salmonella enterica subsp. enterica serovar typhimurium; summary of the method: as §1
Salmonella typhimurium [8] = test: Mutagenic activity in Salmonella Typhimurium TA98 assessed as number of revertants at 100 ug/plate in absence of Wistar rat S9 liver homogenate; format: toxicity, organism-based; conditions: salmonella enterica subsp. enterica serovar typhimurium; summary of the method: as §2
Salmonella typhimurium [9] = test: Mutagenic activity in Salmonella Typhimurium TA100 assessed as number of revertants at 0.01 ug/plate in absence of Wistar rat S9 liver homogenate; format: toxicity, organism-based; conditions: salmonella enterica subsp. enterica serovar typhimurium; summary of the method: as §1
Salmonella typhimurium [10] = test: Mutagenic activity in Salmonella Typhimurium TA100 assessed as number of revertants at 0.1 ug/plate in presence of Wistar rat S9 liver homogenate; format: toxicity, organism-based, Liver S9 fraction; conditions: salmonella enterica subsp. enterica serovar typhimurium; summary of the method: as §1
Salmonella typhimurium [11] = test: Mutagenic activity in Salmonella Typhimurium TA100 assessed as number of revertants at 100 ug/plate in presence of Wistar rat S9 liver homogenate; format: toxicity, organism-based, Liver S9 fraction; conditions: salmonella enterica subsp. enterica serovar typhimurium; summary of the method: as §1
Salmonella typhimurium [12] = test: Mutagenic activity in Salmonella Typhimurium TA100 assessed as number of revertants at 0.1 ug/plate in absence of Wistar rat S9 liver homogenate; format: toxicity, organism-based; conditions: salmonella enterica subsp. enterica serovar typhimurium; summary of the method: as §1
Spodoptera littoralis [13] = test: Antifeedant effect against Spodoptera littoralis L6 larvae assessed as relative consumption rate at 10 ug, po after 72 hrs; format: functional
Summary of the method: (§3)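 Preweighed, newly emerged S. littoralis L6 larvae (20 per experiment) were orally cannulated with 10 µg in 2 µL DMSO; controls got solvent alone. Relative consumption and growth rates were calculated at 72 h on a dry-weight basis. Log-transformed weights were analysed by ANOVA with LSD tests.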

Salmonella typhimurium [14] = test: Mutagenic activity in Salmonella Typhimurium TA100 assessed as number of revertants at 10 ug/plate in presence of Wistar rat S9 liver homogenate; format: toxicity, organism-based, Liver S9 fraction; conditions: salmonella enterica subsp. enterica serovar typhimurium; summary of the method: as §1
[15] = tested on: Leptinotarsa decemlineata; test: Insecticidal activity against Leptinotarsa decemlineata assessed as mortality at 5 ug by hemolymph injection after 72 hrs; format: functional
Summary of the method: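 Adult L. decemlineata (20 beetles) were injected with 5 µg in DMSO through the metepimeron suture of the thorax. Beetles were kept on potato leaves. Symptoms and mortality were recorded up to 3 days, analysed by contingency tables and Abbott-corrected.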

Salmonella typhimurium [16] = test: Mutagenic activity in Salmonella Typhimurium TA98 assessed as number of revertants at 100 ug/plate in presence of Wistar rat S9 liver homogenate; format: toxicity, organism-based, Liver S9 fraction; conditions: salmonella enterica subsp. enterica serovar typhimurium; summary of the method: as §2
Salmonella typhimurium [17] = test: Mutagenic activity in Salmonella Typhimurium TA102 assessed as number of revertants at 50 ug/plate in absence of Wistar rat S9 liver homogenate; format: toxicity, organism-based; conditions: salmonella enterica subsp. enterica serovar typhimurium; summary of the method: as §1
Spodoptera littoralis [18] = test: Antifeedant effect against Spodoptera littoralis assessed as feeding reduction at 100 ug/cm2 relative to control; format: functional; design: scale not given: the % may be the effect or the level left
Summary of the method: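 Choice test on leaf disks using adult L. decemlineata or newly emerged fifth-instar S. littoralis larvae. Five to 10 plates per treatment, three insects each. Uneaten leaf-disk area was measured by scanner. %FR = [1 − (treatment/control consumption)] × 100 per arena. Where FR exceeded 50%, EC50 was taken from linear regression of %FR on log dose.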

Salmonella typhimurium [19] = test: Mutagenic activity in Salmonella Typhimurium TA100 assessed as number of revertants at 100 ug/plate in absence of Wistar rat S9 liver homogenate; format: toxicity, organism-based; conditions: salmonella enterica subsp. enterica serovar typhimurium; summary of the method: as §1
Salmonella typhimurium [20] = test: Mutagenic activity in Salmonella Typhimurium TA98 assessed as number of revertants at 0.01 ug/plate in presence of Wistar rat S9 liver homogenate; format: toxicity, organism-based, Liver S9 fraction; conditions: salmonella enterica subsp. enterica serovar typhimurium; summary of the method: as §1
Spodoptera littoralis [21] = test: Antifeedant effect against Spodoptera littoralis L6 larvae assessed as relative growth rate at 10 ug, po after 72 hrs; format: functional; summary of the method: as §3
Salmonella typhimurium [22] = test: Mutagenic activity in Salmonella Typhimurium TA98 assessed as number of revertants at 0.1 ug/plate in absence of Wistar rat S9 liver homogenate; format: toxicity, organism-based; conditions: salmonella enterica subsp. enterica serovar typhimurium; summary of the method: as §1
Salmonella typhimurium [23] = test: Mutagenic activity in Salmonella Typhimurium TA100 assessed as number of revertants at 1 ug/plate in absence of Wistar rat S9 liver homogenate; format: toxicity, organism-based; conditions: salmonella enterica subsp. enterica serovar typhimurium; summary of the method: as §1
Salmonella typhimurium [24] = test: Mutagenic activity in Salmonella Typhimurium TA98 assessed as number of revertants at 20 ug/plate in presence of Wistar rat S9 liver homogenate; format: toxicity, organism-based, Liver S9 fraction; conditions: salmonella enterica subsp. enterica serovar typhimurium; summary of the method: as §2
Salmonella typhimurium [25] = test: Mutagenic activity in Salmonella Typhimurium TA102 assessed as number of revertants at 100 ug/plate in absence of Wistar rat S9 liver homogenate; format: toxicity, organism-based; conditions: salmonella enterica subsp. enterica serovar typhimurium; summary of the method: as §1

Structure (SMILES): CCCCCC[C@H](O)CCC[C@H](O)[C@H]1CC[C@H]([C@H]2CC[C@H]([C@H](O)CCCCCCCCCCCCC3=C[C@H](C)OC3=O)O2)O1 [SQUAMOCIN]
- Activity (Salmonella typhimurium [1]): 41
- Activity (Salmonella typhimurium [2]): 99
- Activity (Salmonella typhimurium [3]): 135
- Activity (Salmonella typhimurium [4]): 13
- Activity (Salmonella typhimurium [5]): 69
- Activity (Salmonella typhimurium [6]): 243
- Activity (Salmonella typhimurium [7]): 259
- Activity (Salmonella typhimurium [8]): 6
- Activity (Salmonella typhimurium [9]): 154
- Activity (Salmonella typhimurium [10]): 137
- Activity (Salmonella typhimurium [11]): 102
- Activity (Salmonella typhimurium [12]): 140
- Activity (Spodoptera littoralis [13]): 20.35 mg
- Activity (Salmonella typhimurium [14]): 142
- Activity [15]: 92.18%
- Activity (Salmonella typhimurium [16]): 31
- Activity (Salmonella typhimurium [17]): 93
- Activity (Spodoptera littoralis [18]): <40%
- Activity (Salmonella typhimurium [19]): 21
- Activity (Salmonella typhimurium [20]): 36
- Activity (Spodoptera littoralis [21]): 3.36 mg
- Activity (Salmonella typhimurium [22]): 25
- Activity (Salmonella typhimurium [23]): 114
- Activity (Salmonella typhimurium [24]): 43
- Activity (Salmonella typhimurium [25]): 80
